High-throughput results (PubChem BioAssay)
Myeloid diff 2 – myeloid differentiation induction | ER-HoxA9 myeloid progenitors, lysozyme-GFP differentiation, flow cytometry | calls only at 10 µM | actives 1% (n = 360,000) | AID 624256;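 active = normalized GFP-positive differentiation at or above the plate's own cutoff, the solvent-only control mean plus 3 SD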;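 note: cells exposed to compound for four days before flow analysis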
Platelet DG rel – platelet dense granule release activity | human platelet-rich plasma, SFLLRN dense granule ATP release, luminescence | actives 0.22% (n = 300,000) | AID 1663 | inhibition, %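 (compounds screened at 7.5 µM in platelet-rich plasma)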;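 active = mean replicate score, as percent of positive control, at or above 50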
VLA-4 inh – inhibition in a human VLA-4 binding assay. P13612. VLA-4 expressing cells, ligand binding flow cytometry. inhibition, % (about 7 µM as worked out from the volumes in the protocol). actives 0.2% (n = 330,000); in the data active = inhibition above about 50%
Target sequence (P13612 whole entry, looked up): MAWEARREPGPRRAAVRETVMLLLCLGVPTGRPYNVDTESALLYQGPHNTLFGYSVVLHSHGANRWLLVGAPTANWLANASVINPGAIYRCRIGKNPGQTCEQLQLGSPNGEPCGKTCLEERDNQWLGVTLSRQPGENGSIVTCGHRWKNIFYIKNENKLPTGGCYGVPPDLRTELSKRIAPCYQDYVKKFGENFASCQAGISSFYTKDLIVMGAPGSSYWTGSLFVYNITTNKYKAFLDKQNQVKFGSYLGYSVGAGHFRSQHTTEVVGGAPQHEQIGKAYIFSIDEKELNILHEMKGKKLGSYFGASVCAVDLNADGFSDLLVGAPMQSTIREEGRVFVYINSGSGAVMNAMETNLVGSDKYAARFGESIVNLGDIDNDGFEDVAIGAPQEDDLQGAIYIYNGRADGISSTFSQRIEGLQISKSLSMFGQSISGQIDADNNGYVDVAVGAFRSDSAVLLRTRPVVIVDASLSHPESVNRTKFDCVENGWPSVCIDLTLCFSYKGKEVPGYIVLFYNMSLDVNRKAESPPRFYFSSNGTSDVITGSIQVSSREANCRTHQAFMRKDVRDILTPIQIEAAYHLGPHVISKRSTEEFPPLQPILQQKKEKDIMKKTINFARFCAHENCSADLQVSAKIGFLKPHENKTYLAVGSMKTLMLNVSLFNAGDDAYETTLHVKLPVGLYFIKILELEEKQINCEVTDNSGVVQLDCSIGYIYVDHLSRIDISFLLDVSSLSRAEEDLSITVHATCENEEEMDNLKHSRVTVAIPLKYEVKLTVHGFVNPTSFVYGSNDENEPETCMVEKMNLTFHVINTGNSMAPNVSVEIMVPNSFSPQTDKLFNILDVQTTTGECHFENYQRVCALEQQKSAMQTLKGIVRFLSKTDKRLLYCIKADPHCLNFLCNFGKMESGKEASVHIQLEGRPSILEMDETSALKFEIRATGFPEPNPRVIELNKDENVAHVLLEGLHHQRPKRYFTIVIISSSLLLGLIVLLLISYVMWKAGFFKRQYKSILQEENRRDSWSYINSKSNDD
SENP1 FRET inh – inhibitors of human SENP1 SUMO protease catalytic domain. inhibition, % at 10 µM. Q9P0U3. AID 624204. actives 0.21% (n = 360,000). recombinant SENP1 catalytic domain, CyPet-SUMO1-YPet FRET cleavage;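 active = inhibition at least 30% at 10 µM, raw YFP signal under a set limit, fluorescence ratio 0.5 to 1.5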;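 note: 0% = enzyme with DMSO and 100% = no enzyme wells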
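Material: hSENP1 catalytic domain, recombinant; medium: Tris pH 8 with BME, BSA, NP40 and catalase; compound: single concentration of 10 µM compound, 0.5% DMSO final; technique: FRET read of cyan and yellow fluorescence; timing: 50 min enzyme reaction, room temperature, light-protected; reagent: SFCypet-SUMO1-SFYpet substrate at 25 nM; control set: no-enzyme low, enzyme-DMSO high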
Myeloid diff – compounds promoting myeloid differentiation; shares compounds with Myeloid diff 2; ER-HoxA9 myeloid progenitors, GFP/Mac1 double-positive flow; calls only; actives 2% (n = 2,300);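 active = share of green or green-and-red cells above 9 and 9% in run 1 or 4 and 3% in run 2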
GFP autofluor – compound fluorescence in myeloid differentiation counter-screen; shares compounds with Myeloid diff 2; ER-HoxA9 myeloid progenitors, no estrogen, GFP autofluorescence flow cytometry; vehicle wells 0%, positive control 100%; fluorescence response, % (concentration not given with the values); actives 7.4% (n = 2,300); AID 651707;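 active = over 5% cells positive for green fluorescent reporter, or over 2% positive for both it and APC stain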;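 note: range taken on the double positive population between DMSO and positive control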
Starred values were filed as active, the others as inactive; i = inactive; ? = inconclusive; · = not tested or not shown; + = active, no number. Only some compounds are listed: those with a hit (about 1.5% of all), similar ones and a draw of the others.

SMILES	Myeloid diff 2	Platelet DG rel	VLA-4 inh	SENP1 FRET inh	Myeloid diff	GFP autofluor
Cc1cc(Br)cc(Br)c1OCC(=O)NNC(=O)CCC(=O)NCc1ccccc1	i	·	-1	0	·	·
COc1ccc(CN(C(=O)c2ccco2)c2ccc(C)c(C)c2)cc1	+	-1	11	2	i	0
O=C(NCc1cccnc1)NC1(C(F)(F)F)Oc2ccccc2O1	+	-1	15	2	i	0
CCOC(=O)c1ccc(-c2csc(NC(=O)CN3CCC(C)CC3)n2)cc1	i	10	2	-1	·	·
CSc1nc2c(cc1C#N)CCC2	i	-2	-4	0	·	·
O=c1cc(-c2ccccc2Cl)oc2c(Br)ccc(O)c12	+	-1	23	0	i	0
COc1ccc(N2CCN(C(=O)c3ccc(C)c(Cl)c3)CC2)cc1	i	-1	-15	5	i	0
CCOC(=O)c1cccc(N2CC3CNC(=O)C2(C(=O)OC)N3C)c1 (stereo not given)	i	·	1	2	·	·
CCCCCCOC(=O)C(C#N)c1nc2ccccc2nc1N1CCN(CC)CC1 (stereo not given)	+	-1	0	-38	i	0
COCCCNc1nc2cc(OC)c(OC)cc2c2nc(-c3ccccc3)nn12	+	8	3	-1	i	0
Cc1cc(C(=O)O)c(CCCN)s1	i	4	3	-1	i	0
CCN(CC(=O)NCc1cccs1)C(=O)Cc1ccc(Cl)c(Cl)c1	i	·	-3	2	·	·
CC(C)C1C(=O)N(Cc2cn(CC3CCCCC3)nn2)CCS(=O)(=O)N1Cc1ccc(-c2ccc(F)cc2)cc1 (stereo not given)	i	·	·	1	i	0
O=C(N/N=C/c1cc2c(cc1Br)OCO2)c1ccccn1	i	22	6	2	·	·
CC(C)CCN1C(=O)c2ccc(C(=O)OCC(=O)N(CC(C)C)C3CCS(=O)(=O)C3)cc2C1=O (stereo not given)	i	·	41	0	·	·
CCOc1ccc2[nH]c(=O)c(CN(Cc3ccco3)Cc3nnnn3Cc3ccccc3)cc2c1	i	4	-6	-42	·	·
N#Cc1ccc(-c2csc(NC(=O)C3CC3)n2)cc1	i	-9	7	-1	·	·
Cn1c(N=Nc2ccccc2)nc2ccccc21	i	72*	11	2	i	0
COc1ccc(NC(=O)c2ccc(N(C)S(C)(=O)=O)cc2)cc1OC	i	13	-3	-1	·	·
CCSCCC(NC1=CC(=O)CC(C)(C)C1)C(=O)O (stereo not given)	+	0	7	-3	i	0
O=C(Nc1cccc2ncccc12)c1ccc([N+](=O)[O-])o1	+	4	8	2	i	0
N#Cc1ccc(-c2cccs2)nc1SCc1cccnc1	?	-5	4	-71	·	·
COc1ccc(NC(=O)c2ccc3nccnc3c2)cc1	i	21	-1	0	i	0
Cc1[nH]nc2c1C1(C(=O)N(Cc3ccc(Cl)cc3)c3ccccc31)C(C#N)=C(N)O2 (stereo not given)	i	-5	-3	2	i	0
O=C(NC1CCCC1)c1cnc2n(c1=O)CCS2	i	·	-1	1	i	0
SMILES	Myeloid diff 2	Platelet DG rel	VLA-4 inh	SENP1 FRET inh	Myeloid diff	GFP autofluor
Cc1cccc(NC(=S)NC(C)(C)CC(C)(C)C)c1	i	-9	14	3	·	·
O=C1/C(=C/c2ccccc2)CCCc2ccccc21	i	5	-3	0	·	·
COc1ccc(CC(=O)NC(C)c2nnc(SCC(=O)c3ccc(OC)cc3)n2C)cc1 (stereo not given)	i	-4	-3	-1	·	·
CC(C)CCN(C(=O)CCSc1ccc(F)cc1)c1c(N)n(Cc2ccccc2)c(=O)[nH]c1=O	i	0	8	-7	·	·
Cc1ccc(C2CC(C(F)(F)F)n3nc(C(=O)Nc4c(C)n(C)n(-c5ccccc5)c4=O)cc3N2)cc1 (stereo not given)	i	3	4	-30	·	·
COC(=O)c1ccc2c(c1)N(C)S(=O)(=O)c1cnc(SCC(=O)C(C)(C)C)nc1-2	i	10	4	1	·	·
COc1ccc(CNC(=O)C2CCCN(S(=O)(=O)c3c(C)n[nH]c3C)C2)cc1 (stereo not given)	i	1	7	5	i	2
COc1ccc(C(=O)C2CCN(C(=O)c3ccc(OC)cc3)CC2)cc1	i	-4	-12	1	·	·
O=C(Nc1ccc(Br)cc1)Nn1cnnc1	i	-2	-3	2	·	·
CCCC(C)NC(=O)CN1C(=O)NC2(CCc3ccccc32)C1=O (stereo not given)	i	-3	8	-2	·	·
CSc1ncnc2c1ncn2CCCNCCCN1CCCC1=O	+	·	·	0	i	1
CCN(Cc1nc2cc(Cl)ccc2c(=O)[nH]1)C(=O)c1cc2c(s1)CCCCC2	i	·	·	-17	i	0
CC(C)(C)NC(=O)C(c1cccs1)N(C(=O)c1csnn1)c1cccc(F)c1 (stereo not given)	i	-6	5	3	·	·
CCOC(=O)C1(C)CCN1C(=O)c1oc2ccccc2c1C (stereo not given)	i	·	·	2	·	·
CCOc1ccc(C(=O)N2CCC(C(=O)c3ccc4c(c3)OCCO4)CC2)cc1	i	1	-11	3	i	0
Cc1cc(N2CCN(C(c3ccccc3)c3ccccc3)CC2)n2ncnc2n1	i	-2	-3	0	·	·
Cc1ccc2cc(C#N)c(SCC(=O)NNC(=O)Cc3ccccc3)nc2c1	+	·	·	1	i	0
Cc1occc1C(=O)N1CCCC(N2CCN(c3cccc(Cl)c3)CC2)C1 (stereo not given)	i	-3	2	-1	·	·
C[n+]1c(/C=C/c2ccc3c(c2)OCO3)ccc2ccccc21	i	3	6	5	+	0
CCN1CCc2c(sc(NC(=O)c3ccc4ccccc4c3)c2C(N)=O)C1	?	14	16	-29	·	·
O=C(NCc1ccc2c(c1)OCO2)C1CCN(c2ncccn2)CC1	i	1	0	-3	i	1
COc1cccc(CNC(=O)c2ccc(Cl)c(NC3=NC4CS(=O)(=O)CC4S3)c2)c1 (stereo not given)	?	-10	1	1	·	·
NSc1nc(N)c2nc(-c3ccccc3)c(-c3ccccc3)nc2n1	i	5	3	-38	·	·
COc1cc(CCC(=O)Nc2ccc(S(=O)(=O)NC3=NCCCCC3)cc2)cc(OC)c1OC	i	-3	6	-1	i	0
COc1ccccc1Oc1nnnn1-c1ccc(C(N)=O)cc1	i	-3	·	2	i	1
Cc1oc(-c2ccccc2Cl)nc1CS(=O)CC(=O)NCc1ccccc1Cl (stereo not given)	i	2	2	0	·	·
NNC(=O)c1ccc(CSc2cccc3cccnc23)cc1	i	-5	5	0	i	0
C=C1CCC[C@]2(C)C[C@H]3OC(=O)C(CNC(C)(CO)CO)[C@H]3CC12 (stereo not given in full)	i	-13	4	1	·	·
